In ChEMBL document CHEMBL4406880, “Design, synthesis, and bioactivity of dihydropyrimidine derivatives as kinesin spindle protein inhibitors” (Bioorg Med Chem, 2019):

How the values were obtained:
Format in all cases: functional
[1] = system: OVCAR-8; test: Growth inhibition of human OVCAR8 cells incubated for 48 hrs by sulforhodamine B assay; settings: OVCAR-8, 48 h
How it was run: (§1)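 NCI-60 five-dose SRB assay. Cells were exposed for 48 h to tenfold dilutions of 0.01, 0.1, 1, 10 and 100 µM, in RPMI 1640 with 5% FBS. Plates fixed with TCA at the time of drug addition served as the time-zero reference. GI50 is the concentration giving a 50% reduction in net growth. TGI is total growth inhibition. LC50 is a net 50% loss of the initial cells.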

[2] = system: SW-620; test: Growth inhibition of human SW620 cells assessed as cell viability at 100 uM incubated for 48 hrs by sulforhodamine B assay; settings: SW-620, 48 h, read-out: Activity
[3] = system: SNB-75; test: Cell cycle arrest in human SNB75 cells assessed as accumulation in G2/M phase at 2 uM incubated for 24 hrs by propidium iodide based flow cytometry (reference value: 10.46 %)
How it was run: (§2)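 SNB-75 cells were exposed to 2 µM for 24 h at 37 °C, 5% CO2, then washed with PBS and fixed in 70% ethanol on ice for 15 min. They were stained 1 h at room temperature with 50 µg/mL propidium iodide, 0.1 mg/mL RNase A and 0.05% Triton X-100. DNA content was read by flow cytometry to give the % of cells in pre-G1, G0/G1, S and G2/M.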

[4] = system: 786-0; test: Growth inhibition of human 786-0 cells assessed as cell viability at 1 uM incubated for 48 hrs by sulforhodamine B assay; settings: 786-0, 48 h, read-out: Activity
How it was run: (§3)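 NCI-60 five-dose mode: five tenfold dilutions (0.01, 0.1, 1, 10, 100 µM) are applied for 48 h to cells in RPMI 1640 with 5% FBS at 37 °C. Endpoint is TCA fixation with sulforhodamine B read at 515 nm. % growth comes from the 0 h and control absorbances. GI50 is the concentration giving a 50% reduction in net cell growth.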

[5] = system: UO-31; test: Growth inhibition of human UO31 cells assessed as cell viability at 100 uM incubated for 48 hrs by sulforhodamine B assay; settings: UO-31, 48 h, read-out: Activity
[6] = system: SNB-75; test: Cell cycle arrest in human SNB75 cells assessed as accumulation in S phase at 2 uM incubated for 24 hrs by propidium iodide based flow cytometry (reference value: 33.92 %); how it was run: as §2
[7] = system: M14; test: Growth inhibition of human M14 cells assessed as cell viability at 100 uM incubated for 48 hrs by sulforhodamine B assay; settings: M14, 48 h, read-out: Activity
[8] = system: SNB-75; test: Growth inhibition of human SNB75 cells incubated for 48 hrs by sulforhodamine B assay; settings: SNB-75, 48 h; how it was run: as §1
[9] = system: NCI-H522; test: Growth inhibition of human NCI-H522 cells assessed as cell viability at 1 uM incubated for 48 hrs by sulforhodamine B assay; settings: NCI-H522, 48 h, read-out: Activity
[10] = system: BT-549; test: Growth inhibition of human BT549 cells incubated for 48 hrs by sulforhodamine B assay; settings: BT-549, 48 h; how it was run: as §3
[11] = system: OVCAR-8; test: Growth inhibition of human OVCAR8 cells assessed as cell viability at 0.1 uM incubated for 48 hrs by sulforhodamine B assay; settings: OVCAR-8, 48 h, read-out: Activity
[12] = system: OVCAR-4; test: Growth inhibition of human OVCAR4 cells assessed as cell viability at 0.001 uM incubated for 48 hrs by sulforhodamine B assay relative to control; settings: OVCAR-4, 48 h, read-out: Activity
[13] = system: COLO 205; test: Growth inhibition of human COLO205 cells assessed as cell viability at 0.001 uM incubated for 48 hrs by sulforhodamine B assay relative to control; settings: COLO 205, 48 h, read-out: Activity
[14] = system: RXF 393; test: Growth inhibition of human RXF393 cells assessed as cell viability at 0.001 uM incubated for 48 hrs by sulforhodamine B assay relative to control; settings: RXF 393, 48 h, read-out: Activity
[15] = system: UACC-62; test: Growth inhibition of human UACC62 cells assessed as cell viability at 1 uM incubated for 48 hrs by sulforhodamine B assay; settings: UACC-62, 48 h, read-out: Activity
[16] = system: SNB-75; test: Growth inhibition of human SNB75 cells assessed as cell viability at 1 uM incubated for 48 hrs by sulforhodamine B assay; settings: SNB-75, 48 h, read-out: Activity
[17] = system: IGROV-1; test: Growth inhibition of human IGROV1 cells assessed as cell viability at 0.1 uM incubated for 48 hrs by sulforhodamine B assay; settings: IGROV-1, 48 h, read-out: Activity
[18] = system: LOX IMVI; test: Growth inhibition of human LOXIMVI cells assessed as cell viability at 1 uM incubated for 48 hrs by sulforhodamine B assay; settings: read-out: Activity
[19] = system: MDA-MB-231; test: Growth inhibition of human MDA-MB-231 cells assessed as cell viability at 100 uM incubated for 48 hrs by sulforhodamine B assay; settings: MDA-MB-231, 48 h, read-out: Activity
[20] = system: SNB-75; test: Induction of apoptosis in human SNB75 cells assessed as necrosis at 2 uM incubated for 24 hrs by annexin V FITC and propidium iodide based flow cytometry (reference value: 0.44 %)
[21] = system: SF-268; test: Growth inhibition of human SF268 cells assessed as cell viability at 0.1 uM incubated for 48 hrs by sulforhodamine B assay; settings: SF-268, 48 h, read-out: Activity
[22] = system: ACHN; test: Growth inhibition of human ACHN cells incubated for 48 hrs by sulforhodamine B assay; how it was run: as §3
[23] = system: DU-145; test: Growth inhibition of human DU145 cells incubated for 48 hrs by sulforhodamine B assay; settings: DU-145, 48 h; how it was run: as §3
[24] = system: EKVX; test: Growth inhibition of human EKVX cells assessed as cell viability at 0.1 uM incubated for 48 hrs by sulforhodamine B assay; settings: read-out: Activity
[25] = system: DU-145; test: Growth inhibition of human DU145 cells assessed as cell viability at 100 uM incubated for 48 hrs by sulforhodamine B assay; settings: DU-145, 48 h, read-out: Activity
[26] = system: 786-0; test: Growth inhibition of human 786-0 cells assessed as cell viability at 0.1 uM incubated for 48 hrs by sulforhodamine B assay; settings: 786-0, 48 h, read-out: Activity; how it was run: as §3
[27] = read-out: LC50 (the source's name)
[28] = read-out: pLC50 (the source's name) (converted)

For `CC1=C(C(=O)OCc2ccccc2)C(c2ccc3c(c2)OCO3)n2c(nc3ccccc32)N1` (racemic), the GI50 ([1]; read-out: GI50) was 0.63 µM, the CC50 [1, 27] was greater than 100 µM and the TGI ([1]; read-out: TGI) was greater than 100 µM. It also gave a GI50 ([1]; read-out: pGI50 (converted)) of 0.631 µM, a CC50 [1, 28] greater than 100 µM and a TGI ([1]; read-out: pTGI) greater than 100 µM. It also gave a viability at 100 µM [2] of 6%, an Activity [3] of 37.59% and a viability at 1 µM [4] of 27%. It also gave a viability at 100 µM [5] of -7%, an Activity [6] of 27.89% and a viability at 100 µM [7] of 24%. The GI50 ([8]; read-out: GI50) was 0.22 µM, the LC50 (concentration giving 50% net loss of initial cells) ([8]; read-out: LC50) was greater than 100 µM and the TGI ([8]; read-out: TGI) was 0.8 µM. For the same molecule, the GI50 ([8]; read-out: pGI50 (converted)) was 0.214 µM, the LC50 (concentration giving 50% net loss of initial cells) ([8]; read-out: pLC50 (converted)) was greater than 100 µM and the TGI ([8]; read-out: pTGI (converted)) was 0.794 µM. The viability at 1 µM [9] was 3%, the GI50 ([10]; read-out: GI50) was 0.92 µM and the CC50 [10, 27] was greater than 100 µM. For the same molecule, the TGI ([10]; read-out: TGI) was greater than 100 µM, the GI50 ([10]; read-out: pGI50 (converted)) was 0.912 µM and the CC50 [10, 28] was greater than 100 µM. The TGI ([10]; read-out: pTGI) was greater than 100 µM, the viability at 0.1 µM [11] was 97% and the viability at 0.001 µM [12] was 82%. The viability at 0.001 µM [13] was 95%, the viability at 0.001 µM [14] was 92% and the viability at 1 µM [15] was 29%. The viability at 1 µM [16] was -8%, the viability at 0.1 µM [17] was 93% and the viability at 1 µM [18] was 35%. For the same molecule, the viability at 100 µM [19] was 49%, the Activity [20] was 2.05% and the viability at 0.1 µM [21] was 94%. The GI50 ([22]; read-out: GI50) was 0.69 µM, the CC50 [22, 27] was greater than 100 µM and the TGI ([22]; read-out: TGI) was greater than 100 µM. The GI50 ([22]; read-out: pGI50 (converted)) was 0.692 µM, the CC50 [22, 28] was greater than 100 µM and the TGI ([22]; read-out: pTGI) was greater than 100 µM. It also gave a GI50 ([23]; read-out: GI50) of 0.59 µM, a CC50 [23, 27] greater than 100 µM and a TGI ([23]; read-out: TGI) greater than 100 µM. For the same molecule, the GI50 ([23]; read-out: pGI50 (converted)) was 0.589 µM, the CC50 [23, 28] was greater than 100 µM and the TGI ([23]; read-out: pTGI) was greater than 100 µM. The viability at 0.1 µM [24] was 95%, the viability at 100 µM [25] was 41% and the viability at 0.1 µM [26] was 97%.
